According to ChEMBL document CHEMBL3352136, “Vinylated linear P2 pyrimidinyloxyphenylglycine based inhibitors of the HCV NS3/4A protease and corresponding macrocycles” (Bioorg Med Chem, 2014):
In brackets after ≈: the same amount, converted by molar mass.

Key:
[1] = target: Hepatitis C virus serine protease, NS3/NS4A (Hepatitis C virus, UniProt A3EZI9+D2K2A8); experiment: (§1) Inhibition of HCV genotype 1a NS3/4A protease using Ac-DED(Edans)EEAbu-psi[COO]ASK(Dabcyl)-NH2 as substrate by FRET assay; set-up: species or system Hepatitis C virus subtype 1a
Hepatitis C virus serine protease, NS3/NS4A (Hepatitis C virus, UniProt A3EZI9+D2K2A8), sequence (D2K2A8 whole entry): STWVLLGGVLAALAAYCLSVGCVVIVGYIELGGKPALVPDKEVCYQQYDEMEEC
Hepatitis C virus serine protease, NS3/NS4A (Hepatitis C virus, UniProt A3EZI9+D2K2A8), sequence (A3EZI9 whole entry): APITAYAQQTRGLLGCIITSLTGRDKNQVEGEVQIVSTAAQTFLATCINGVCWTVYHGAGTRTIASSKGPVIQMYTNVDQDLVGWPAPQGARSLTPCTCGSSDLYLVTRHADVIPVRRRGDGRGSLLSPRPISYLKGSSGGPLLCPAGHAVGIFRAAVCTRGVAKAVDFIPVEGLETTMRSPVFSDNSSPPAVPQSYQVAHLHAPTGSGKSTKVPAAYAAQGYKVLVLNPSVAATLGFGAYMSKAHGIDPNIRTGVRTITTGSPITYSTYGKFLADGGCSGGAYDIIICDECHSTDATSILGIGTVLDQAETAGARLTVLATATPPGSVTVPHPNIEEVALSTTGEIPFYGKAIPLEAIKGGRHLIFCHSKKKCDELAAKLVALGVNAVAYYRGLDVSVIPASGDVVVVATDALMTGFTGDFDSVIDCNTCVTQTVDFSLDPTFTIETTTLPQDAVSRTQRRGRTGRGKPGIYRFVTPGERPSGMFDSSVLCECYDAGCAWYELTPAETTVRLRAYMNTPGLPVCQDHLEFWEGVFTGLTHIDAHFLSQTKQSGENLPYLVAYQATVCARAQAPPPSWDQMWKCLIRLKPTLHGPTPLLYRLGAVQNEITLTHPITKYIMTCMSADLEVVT
Method in brief: (§2)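 Full-length NS3/4A (protease–helicase/NTPase, genotype 1a) measured by FRET. Buffer: 50 mM HEPES pH 7.5, 10 mM DTT, 40% glycerol, 0.1% n-octyl-β-D-glucoside, 3.3% DMSO. Ki values derived.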

[2] = Intrinsic clearance in human liver microsomes preincubated for 5 mins by LC/MS/MS analysis; format: ADME; details: liver microsomes
Method in brief: (§3)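 Compound at 1 µM preincubated 5 min at 37 °C with pooled human liver microsomes (0.5 mg/mL) in 0.1 M potassium phosphate pH 7.4. Reaction started with NADPH (1 mM final) and stopped at 0, 5, 15 and 40 min with ice-cold acetonitrile containing internal standard. LC/MS/MS read-out. ln(% remaining) regressed linearly on time; t1/2 and Clint derived assuming first-order kinetics. Dextromethorphan (3 µM) and midazolam (5 µM) served as CYP2D6/CYP3A4 controls.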

[3] = Half life in human liver microsomes preincubated for 5 mins by LC/MS/MS analysis; format: ADME; details: liver microsomes; method in brief: as §3
[4] = Apparent permeability from apical to basolateral side in human Caco2 cells; format: ADME, cell-based; details: Caco-2
Method in brief: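 Caco-2 monolayers on polycarbonate filter inserts, cells kept in 90% air/10% CO2. Compound diluted from 10 mM DMSO stock to 10 µM (final DMSO 0.1%) in FASSIF pH 7.4 on apical donor side. Receiver is HBSS pH 7.4 with 1% (w/v) BSA. Run at 37 °C with 500 rpm stirring. Receiver sampled at 15, 30 and 60 min, donor sampled at 60 min for mass balance. Membrane integrity checked afterwards, LC/MS/MS read-out, at least triplicates.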

[5] = Solubility of the compound in PBS after 2 hrs by LC-MS/MS analysis; format: physicochemical
Method in brief: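 DMSO stock (10 mM) added to PBS to 1% final DMSO, rotated in glass vials 2 h at 37 °C. Centrifuged 10,000g for 30 min, then supernatant quantified by LC–MS/MS. Upper detection limit 100 µM.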

Hepatitis C virus [6] = experiment: Antiviral activity against HCV genotype 1b infected in human Huh-7 cells by firefly luciferase assay; format: functional, cell-based, Hepacivirus hominis
Method in brief: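 Huh-7 cells carrying a subgenomic HCV genotype 1b replicon with firefly luciferase reporter; EC50 derived from luciferase signal.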

Hepatitis C virus [7] = experiment: Antiviral activity against HCV genotype 1a; format: functional, Hepacivirus hominis; details: subtype 1a
[8] = target: Hepatitis C virus serine protease, NS3/NS4A (Hepatitis C virus, UniProt D2K2A8+A3EZI9); experiment: as §1; set-up: species or system Hepatitis C virus subtype 1a; method in brief: as §2
Hepatitis C virus serine protease, NS3/NS4A (Hepatitis C virus, UniProt D2K2A8+A3EZI9), sequence (D2K2A8 whole entry): as the sequence (D2K2A8 whole entry) above
Hepatitis C virus serine protease, NS3/NS4A (Hepatitis C virus, UniProt D2K2A8+A3EZI9), sequence (A3EZI9 whole entry): as the sequence (A3EZI9 whole entry) above

## C=CCCCS(=O)(=O)NC(=O)[C@H](CCC)NC(=O)[C@@H](NC(=O)[C@@H](NC(=O)OC(C)(C)C)C(C)(C)C)c1ccc(Oc2cc(-c3ccccc3)nc3cc(OC)ccc23)c(C=C)c1
[1]
  Ki: 63 nM

## C=CCCCS(=O)(=O)NC(=O)[C@H](CCC)NC(=O)[C@@H]1C[C@@H](Oc2cc(-c3ccccc3)nc3cc(OC)ccc23)CN1C(=O)[C@@H](NC(=O)OC(C)(C)C)C(C)(C)C
[1]
  Ki: 300 nM

## COc1ccc2c(O[C@@H]3C[C@@H](C(=O)Nc4ccccc4C(=O)NS(=O)(=O)c4ccccc4)N(C(=O)[C@@H](NC(=O)OC(C)(C)C)C(C)(C)C)C3)cc(-c3ccccc3)nc2c1
[1]
  Ki: 830 nM

## COc1ccc2c(O[C@@H]3C[C@H]4C(=O)N[C@]5(C(=O)O)C[C@H]5/C=C\CCCCC[C@H](NC(=O)OC5CCCC5)C(=O)N4C3)cc(-c3csc(NC(C)C)n3)nc2c1
[1]
  Ki: 0.3 nM

## C=CCCCS(=O)(=O)NC(=O)c1ccccc1NC(=O)[C@@H](NC(=O)[C@@H](NC(=O)OC(C)(C)C)C(C)(C)C)c1ccc(Oc2cc(OC)nc(-c3ccccc3)n2)c(C=C)c1
[1]
  Ki: 26 nM
[2]
  microsomal CLint: 17 µL/min/mg
[3]
  half-life: 83 min
[4]
  Papp A→B: 1.7 ×10⁻⁶ cm/s
[5]
  solubility at 2 h: 66 µM (≈ 55.5 µg/mL)
Hepatitis C virus [6]
  EC50: > 10000 nM

## C=CCCCS(=O)(=O)NC(=O)c1ccccc1NC(=O)[C@H](NC(=O)[C@@H](NC(=O)OC(C)(C)C)C(C)(C)C)c1ccc(Oc2cc(OC)nc(-c3ccccc3)n2)c(C=C)c1
[1]
  Ki: 33 nM
Hepatitis C virus [6]
  EC50: > 10000 nM

## C=CCCCS(=O)(=O)NC(=O)c1ccccc1NC(=O)[C@@H](NC(=O)OC(C)(C)C)c1ccc(Oc2cc(OC)nc(-c3ccccc3)n2)c(C=C)c1
[1]
  Ki: 190 nM
[4]
  Papp A→B: 1 ×10⁻⁶ cm/s
[5]
  solubility at 2 h: 101 µM (≈ 73.5 µg/mL)

## CCC[C@H](NC(=O)C1[C@H]2CCC[C@H]2CN1C(=O)[C@@H](NC(=O)[C@@H](NC(=O)c1cnccn1)C1CCCCC1)C(C)(C)C)C(=O)C(=O)NC1CC1 (stereo partly drawn)
[1]
  Ki: 40 nM
Hepatitis C virus [7]
  EC50: 350 nM

## COc1ccc2c(Oc3ccc([C@H](NC(=O)[C@@H](NC(=O)OC(C)(C)C)C(C)(C)C)C(=O)Nc4ccccc4C(=O)NS(=O)(=O)c4ccccc4)cc3)cc(-c3ccccc3)nc2c1
[1]
  Ki: 310 nM

## C=CCCCS(=O)(=O)NC(=O)c1ccccc1NC(=O)[C@@H](NC(=O)OC(C)(C)C)c1ccc(Oc2cc(C=C)nc(-c3ccccc3)n2)cc1
[1]
  Ki: 220 nM

## C=CCCCS(=O)(=O)NC(=O)c1ccccc1NC(=O)[C@@H](NC(=O)OC(C)(C)C)c1ccc(Oc2cc(OC)nc(-c3ccccc3)n2)cc1
[1]
  Ki: 600 nM
[2]
  microsomal CLint: 86 µL/min/mg
[3]
  half-life: 16 min
[4]
  Papp A→B: 4 ×10⁻⁶ cm/s
[5]
  solubility at 2 h: 93 µM (≈ 65.3 µg/mL)

## C=CCCS(=O)(=O)NC(=O)c1ccccc1NC(=O)[C@@H](NC(=O)OC(C)(C)C)c1ccc(Oc2cc(OC)nc(-c3ccccc3)n2)c(C=C)c1
[1]
  Ki: 370 nM

## C=CCCCS(=O)(=O)NC(=O)c1ccccc1NC(=O)[C@@H](NC(=O)[C@@H](NC(=O)OCCC=C)C(C)(C)C)c1ccc(Oc2cc(C=C)nc(-c3ccccc3)n2)cc1
[1]
  Ki: 110 nM

## C=CCCCCC[C@H](NC(=O)OC(C)(C)C)C(=O)N[C@H](C(=O)Nc1ccccc1C(=O)NS(=O)(=O)CCCC=C)c1ccc(Oc2cc(OC)nc(-c3ccccc3)n2)cc1
[1]
  Ki: 230 nM
[2]
  microsomal CLint: 60 µL/min/mg
[3]
  half-life: 23 min
[4]
  Papp A→B: 0.22 ×10⁻⁶ cm/s
[5]
  solubility at 2 h: 91 µM (≈ 77.8 µg/mL)

## C=CCCCS(=O)(=O)NC(=O)c1ccccc1NC(=O)[C@@H](NC(=O)[C@@H](NC(=O)OC(C)(C)C)C(C)(C)C)c1ccc(Oc2cc(OC)nc(-c3ccccc3)n2)cc1
[1]
  Ki: 95 nM
[2]
  microsomal CLint: 64 µL/min/mg
[3]
  half-life: 22 min
[4]
  Papp A→B: 0.22 ×10⁻⁶ cm/s
[5]
  solubility at 2 h: 33 µM (≈ 26.9 µg/mL)

## CCC[C@@H]1NC(=O)[C@@H](NC(=O)[C@@H](NC(=O)OC(C)(C)C)C(C)(C)C)c2ccc(cc2)Oc2cc(nc(-c3ccccc3)n2)/C=C/CCCS(=O)(=O)NC1=O
[1]
  Ki: 2400 nM

## CC(C)(C)OC(=O)N[C@H](C(=O)N[C@@H]1C(=O)Nc2ccccc2C(=O)NS(=O)(=O)CCC/C=C/c2cc(nc(-c3ccccc3)n2)Oc2ccc1cc2)C(C)(C)C
[1]
  Ki: 660 nM

## COc1cc(Oc2ccc3cc2/C=C/CCS(=O)(=O)NC(=O)c2ccccc2NC(=O)[C@H]3NC(=O)OC(C)(C)C)nc(-c2ccccc2)n1
[1]
  Ki: 1300 nM

## COc1cc(Oc2ccc3cc2/C=C/CCS(=O)(=O)NC(=O)c2ccccc2NC(=O)[C@H]3NC(=O)[C@@H](NC(=O)OC(C)(C)C)C(C)(C)C)nc(-c2ccccc2)n1
[1]
  Ki: 630 nM

## COc1cc(Oc2ccc(C3NC(=O)[C@H](NC(=O)OC(C)(C)C)CCCCC/C=C/CCS(=O)(=O)NC(=O)c4ccccc4NC3=O)cc2)nc(-c2ccccc2)n1 (stereo partly drawn)
[1]
  Ki: 220 nM

## COc1cc(Oc2ccc(C3NC(=O)[C@H](NC(=O)OC(C)(C)C)CCCCCCCCCS(=O)(=O)NC(=O)c4ccccc4NC3=O)cc2)nc(-c2ccccc2)n1 (stereo partly drawn)
[1]
  Ki: 130 nM

## C=CCCCS(=O)(=O)NC(=O)c1ccccc1NC(=O)[C@H]1NC(=O)[C@H](C(C)(C)C)NC(=O)OCC/C=C/c2cc(nc(-c3ccccc3)n2)Oc2ccc1cc2
[1]
  Ki: 390 nM

## C=CCCCS(=O)(=O)NC(=O)[C@H](CCC)NC(=O)[C@H]1NC(=O)[C@H](C(C)(C)C)NC(=O)OCC/C=C/c2cc(nc(-c3ccccc3)n2)Oc2ccc1cc2
[1]
  Ki: 1570 nM

## C=CCCCS(=O)(=O)NC(=O)c1ccccc1NC(=O)[C@@H](NC(=O)[C@@H](NC(=O)OC(C)(C)C)C(C)(C)C)c1ccc(Oc2cc(-c3ccccc3)nc3cc(OC)ccc23)c(C=C)c1
Hepatitis C virus [6]
  EC50: 5400 nM

## C=CCCCS(=O)(=O)NC(=O)c1ccccc1NC(=O)[C@H](NC(=O)[C@@H](NC(=O)OC(C)(C)C)C(C)(C)C)c1ccc(Oc2cc(-c3ccccc3)nc3cc(OC)ccc23)c(C=C)c1
Hepatitis C virus [6]
  EC50: 5400 nM

## CC[C@@H]1C[C@]1(NC(=O)[C@@H]1C[C@@H]2CN1C(=O)[C@H](C(C)(C)C)NC(=O)OCC(C)(C)CCCCc1cccc3c1CN(C3)C(=O)O2)C(=O)NS(=O)(=O)C1CC1
[1]
  Ki: 0.05 nM
Hepatitis C virus [7]
  EC50: 5 nM

## COc1ccc2c(O[C@@H]3C[C@H]4C(=O)N[C@]5(C(=O)NS(=O)(=O)C6CC6)C[C@H]5/C=C\CCCCN(C)C(=O)[C@@H]4C3)cc(-c3nc(C(C)C)cs3)nc2c1C
[1]
  Ki: 0.36 nM
Hepatitis C virus [7]
  EC50: 7.8 nM

## COc1cc(Oc2ccc(C3NC(=O)[C@H](NC(=O)OC(C)(C)C)CCCCCCCCCCS(=O)(=O)NC(=O)c4ccccc4NC3=O)cc2)nc(-c2ccccc2)n1 (single isomer, unassigned; diastereomer 2)
[1]
  Ki: 110 nM

## COc1cc(Oc2ccc(C3NC(=O)[C@H](NC(=O)OC(C)(C)C)CCCCC/C=C/CCCS(=O)(=O)NC(=O)c4ccccc4NC3=O)cc2)nc(-c2ccccc2)n1 (stereo in doubt; 29L)
[1]
  Ki: 110 nM
[2]
  microsomal CLint: 87 µL/min/mg
[3]
  half-life: 16 min
[4]
  Papp: 0.35 ×10⁻⁶ cm/s
[5]
  solubility at 2 h: 51 µM (≈ 42.2 µg/mL)

## COc1cc(Oc2ccc(C3NC(=O)[C@H](NC(=O)OC(C)(C)C)CCCCCCCCCCS(=O)(=O)NC(=O)c4ccccc4NC3=O)cc2)nc(-c2ccccc2)n1 (stereo in doubt; 31L)
[8]
  Ki: 110 nM

## CC(C)(C)NC(=O)N[C@H](C(=O)N1C[C@H]2[C@@H]([C@H]1C(=O)NC(CC1CCC1)C(=O)C(N)=O)C2(C)C)C(C)(C)C (stereo partly drawn) [BOCEPREVIR]
[1]
  Ki: 14 nM
